Test results from ChEMBL document CHEMBL2434966, “Novel N-4-piperazinyl-ciprofloxacin-chalcone hybrids: synthesis, physicochemical properties, anticancer and topoisomerase I and II inhibitory activity” (Eur J Med Chem, 2013).

Assays:
Assay type in all cases: functional
[1] = system: A498; assay: Growth inhibition of human A498 cells assessed as cell growth at 10^-5 M after 48 hrs by sulforhodamine B assay; details: A498, 48 h, read-out: Activity
Method in brief: (§1)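 NCI 60-cell-line primary screen. Single concentration of 10^-5 M, 48 h incubation. End point by sulforhodamine B protein staining read spectrophotometrically. Reported as percent growth of treated cells relative to untreated control cells.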

[2] = system: SK-MEL-28; assay: Growth inhibition of human SK-MEL-28 cells assessed as cell growth at 10^-5 M after 48 hrs by sulforhodamine B assay; details: SK-MEL-28, 48 h, read-out: Activity
Method in brief: (§2)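 NCI 60-cell-line primary one-dose screen. Cells were exposed to a single 10^-5 M concentration for 48 h. The end point was sulforhodamine B protein staining, read spectrophotometrically. Results are reported as percent growth of treated cells relative to untreated control cells.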

[3] = system: KM12; assay: Growth inhibition of human KM12 cells assessed as cell growth at 10^-5 M after 48 hrs by sulforhodamine B assay; details: KM12, 48 h, read-out: Activity; method in brief: as §1
[4] = system: UO-31; assay: Growth inhibition of human UO31 cells assessed as cell growth at 10^-5 M after 48 hrs by sulforhodamine B assay; details: UO-31, 48 h, read-out: Activity
Method in brief: (§3)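 NCI primary one-dose screen: single concentration of 10^-5 M added to culture, 48 h incubation, SRB protein-dye endpoint. Percent growth of treated cells measured spectrophotometrically against untreated controls.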

[5] = system: NCI-H226; assay: Growth inhibition of human NCI-H226 cells assessed as cell growth at 10^-5 M after 48 hrs by sulforhodamine B assay; details: NCI-H226, 48 h, read-out: Activity; method in brief: as §2
[6] = system: SK-MEL-5; assay: Growth inhibition of human SK-MEL-5 cells after 48 hrs by sulforhodamine B assay; details: SK-MEL-5, 48 h; for CC50: read-out: LC50 (the source's name)
Method in brief: (§4)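 NCI five-dose screen on the full 60-cell-line panel. Cells were given 10-fold dilutions from 10^-4 to 10^-8 M with continuous 48 h exposure, and growth was read by SRB staining. Percent growth was taken from time-zero, control and treated absorbances. GI50, TGI and LC50 were then derived, the GI50 being the concentration that gives a 50% lower net protein increase than control.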

[7] = system: MCF7; assay: Growth inhibition of human MCF7 cells after 48 hrs by sulforhodamine B assay; details: MCF7, 48 h
Method in brief: (§5)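 NCI 60-panel five-dose test at 10-fold dilutions, 10^-4 to 10^-8 M, with 48 h continuous exposure and SRB protein read-out. Percent growth derived from time-zero, untreated-control and treated absorbances. GI50 is the concentration where [(Ti-Tz)/(C-Tz)]×100 = 50. TGI is taken at Ti = Tz. LC50 is taken at [(Ti-Tz)/Tz]×100 = -50.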

[8] = system: MDA-MB-468; assay: Growth inhibition of human MDA-MB-468 cells assessed as cell growth at 10^-5 M after 48 hrs by sulforhodamine B assay; details: MDA-MB-468, 48 h, read-out: Activity; method in brief: as §2
[9] = system: MDA-MB-468; assay: Growth inhibition of human MDA-MB-468 cells after 48 hrs by sulforhodamine B assay; details: MDA-MB-468, 48 h; method in brief: as §4
[10] = system: 786-0; assay: Growth inhibition of human 786-0 cells assessed as cell growth at 10^-5 M after 48 hrs by sulforhodamine B assay; details: 786-0, 48 h, read-out: Activity; method in brief: as §1
[11] = system: HT-29; assay: Growth inhibition of human HT-29 cells assessed as cell growth at 10^-5 M after 48 hrs by sulforhodamine B assay; details: HT-29, 48 h, read-out: Activity; method in brief: as §1
[12] = system: UO-31; assay: Growth inhibition of human UO31 cells after 48 hrs by sulforhodamine B assay; details: UO-31, 48 h
Method in brief: (§6)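 NCI 60-cell panel, five concentrations (10-fold dilutions, 0.01–100 µM), 48 h continuous exposure; SRB protein stain read spectrophotometrically. Percent growth from time-zero, untreated-control and treated absorbances. GI50 is the concentration giving 50% lower net protein increase than control. Values beyond the tested range are reported as more or less than the highest or lowest concentration.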

[13] = system: HOP-92; assay: Growth inhibition of human HOP92 cells assessed as cell growth at 10^-5 M after 48 hrs by sulforhodamine B assay; details: HOP-92, 48 h, read-out: Activity; method in brief: as §1
[14] = system: SW-620; assay: Growth inhibition of human SW620 cells assessed as cell growth at 10^-5 M after 48 hrs by sulforhodamine B assay; details: SW-620, 48 h, read-out: Activity; method in brief: as §3
[15] = system: UACC-257; assay: Growth inhibition of human UACC257 cells after 48 hrs by sulforhodamine B assay; details: UACC-257, 48 h; for CC50: read-out: LC50 (the source's name); method in brief: as §6
[16] = system: SW-620; assay: Growth inhibition of human SW620 cells after 48 hrs by sulforhodamine B assay; details: SW-620, 48 h; for CC50: read-out: LC50 (the source's name); method in brief: as §6
[17] = system: BT-549; assay: Growth inhibition of human BT549 cells after 48 hrs by sulforhodamine B assay; details: BT-549, 48 h; method in brief: as §5
[18] = system: SK-OV-3; assay: Growth inhibition of human SKOV3 cells assessed as cell growth at 10^-5 M after 48 hrs by sulforhodamine B assay; details: SK-OV-3, 48 h, read-out: Activity; method in brief: as §2
[19] = system: SF-295; assay: Growth inhibition of human SF295 cells after 48 hrs by sulforhodamine B assay; details: SF-295, 48 h; method in brief: as §4
[20] = system: MDA-MB-231; assay: Growth inhibition of human MDA-MB-231 cells assessed as cell growth at 10^-5 M after 48 hrs by sulforhodamine B assay; details: MDA-MB-231, 48 h, read-out: Activity; method in brief: as §2
[21] = system: CAKI-1; assay: Growth inhibition of human CAKI-1 cells after 48 hrs by sulforhodamine B assay; details: CAKI-1, 48 h; method in brief: as §5
[22] = system: UACC-257; assay: Growth inhibition of human UACC257 cells assessed as cell growth at 10^-5 M after 48 hrs by sulforhodamine B assay; details: UACC-257, 48 h, read-out: Activity; method in brief: as §3
[23] = system: HOP-62; assay: Growth inhibition of human HOP62 cells after 48 hrs by sulforhodamine B assay; details: HOP-62, 48 h; method in brief: as §5
[24] = system: NCI-H460; assay: Growth inhibition of human NCI-H460 cells assessed as cell growth at 10^-5 M after 48 hrs by sulforhodamine B assay; details: NCI-H460, 48 h, read-out: Activity; method in brief: as §2
[25] = system: OVCAR-3; assay: Growth inhibition of human OVCAR3 cells assessed as cell growth at 10^-5 M after 48 hrs by sulforhodamine B assay; details: OVCAR-3, 48 h, read-out: Activity; method in brief: as §2
[26] = system: UACC-62; assay: Growth inhibition of human UACC62 cells assessed as cell growth at 10^-5 M after 48 hrs by sulforhodamine B assay; details: UACC-62, 48 h, read-out: Activity; method in brief: as §3

Compound: O=C(CN1CCN(c2cc3c(cc2F)c(=O)c(C(=O)O)cn3C2CC2)CC1)Nc1ccc(C(=O)/C=C/c2ccccc2)cc1
- growth at 10 µM [1]: 57.7%
- growth at 10 µM [2]: 85.7%
- growth at 10 µM [3]: 25.3%
- growth at 10 µM [4]: 45%
- growth at 10 µM [5]: 57.4%
- GI50 [6]: 2.74 µM
- TGI [6]: 13 µM
- CC50 [6]: > 100 µM
- GI50 [7]: 3.52 µM
- LC50 (50% net cell kill) [7]: > 100 µM
- TGI [7]: > 100 µM
- growth at 10 µM [8]: 33.8%
- GI50 [9]: 2.45 µM
- LC50 (concentration killing 50% of starting cells) [9]: > 100 µM
- TGI [9]: 23.2 µM
- growth at 10 µM [10]: 23.2%
- growth at 10 µM [11]: 11.4%
- GI50 [12]: 2.78 µM
- LC50 (concentration killing 50% of cells) [12]: > 100 µM
- TGI [12]: 45.4 µM
- growth at 10 µM [13]: 14.9%
- growth at 10 µM [14]: 41%
- GI50 [15]: 3.9 µM
- TGI [15]: 90.8 µM
- CC50 [15]: > 100 µM
- GI50 [16]: 3.8 µM
- TGI [16]: > 100 µM
- CC50 [16]: > 100 µM
- GI50 [17]: 3.56 µM
- LC50 (concentration giving 50% net cell kill) [17]: > 100 µM
- TGI [17]: > 100 µM
- growth at 10 µM [18]: 93.6%
- GI50 [19]: 2.11 µM
- LC50 (concentration giving 50% net cell kill) [19]: > 100 µM
- TGI [19]: 6.25 µM
- growth at 10 µM [20]: 55.1%
- GI50 [21]: 1.76 µM
- LC50 (concentration killing 50% of starting cells) [21]: > 100 µM
- TGI [21]: 5.32 µM
- growth at 10 µM [22]: 61.1%
- GI50 [23]: 4.46 µM
- LC50 (concentration killing 50% of starting cells) [23]: > 100 µM
- TGI [23]: > 100 µM
- growth at 10 µM [24]: 7.12%
- growth at 10 µM [25]: 54.9%
- growth at 10 µM [26]: 35.5%

Compound: COc1cc(/C=C/C(=O)c2ccc(NC(=O)CN3CCN(c4cc5c(cc4F)c(=O)c(C(=O)O)cn5C4CC4)CC3)cc2)cc(OC)c1OC
- growth at 10 µM [1]: -43.8%
- growth at 10 µM [2]: 34%
- growth at 10 µM [3]: -65.1%
- growth at 10 µM [4]: 2.96%
- growth at 10 µM [5]: -9.81%
- GI50 [6]: 1.06 µM
- TGI [6]: 4.06 µM
- CC50 [6]: > 100 µM
- GI50 [7]: 0.47 µM
- LC50 (50% net cell kill) [7]: > 100 µM
- TGI [7]: > 100 µM
- growth at 10 µM [8]: -1.82%
- GI50 [9]: 0.33 µM
- LC50 (concentration killing 50% of starting cells) [9]: 40.7 µM
- TGI [9]: 1.78 µM
- growth at 10 µM [10]: -67.8%
- growth at 10 µM [11]: -3.37%
- GI50 [12]: 1.17 µM
- LC50 (concentration killing 50% of cells) [12]: > 100 µM
- TGI [12]: 6.8 µM
- growth at 10 µM [13]: -1.75%
- growth at 10 µM [14]: 6.38%
- GI50 [15]: 1.42 µM
- TGI [15]: 65.4 µM
- CC50 [15]: > 100 µM
- GI50 [16]: 0.42 µM
- TGI [16]: 3.2 µM
- CC50 [16]: > 100 µM
- GI50 [17]: 0.3 µM
- LC50 (concentration giving 50% net cell kill) [17]: 6.98 µM
- TGI [17]: 1.17 µM
- growth at 10 µM [18]: 33.3%
- GI50 [19]: 0.53 µM
- LC50 (concentration giving 50% net cell kill) [19]: 53.1 µM
- TGI [19]: 3.13 µM
- growth at 10 µM [20]: 27.6%
- GI50 [21]: 1.13 µM
- LC50 (concentration killing 50% of starting cells) [21]: > 100 µM
- TGI [21]: > 100 µM
- growth at 10 µM [22]: 30.8%
- GI50 [23]: 0.36 µM
- LC50 (concentration killing 50% of starting cells) [23]: 56.9 µM
- TGI [23]: 11.4 µM
- growth at 10 µM [24]: -20%
- growth at 10 µM [25]: -25.8%
- growth at 10 µM [26]: -23.5%
